Laboratory results reported in ChEMBL document CHEMBL5149972, “Novel Antimalarial Tetrazoles and Amides Active against the Hemoglobin Degradation Pathway in Plasmodium falciparum” (J Med Chem, 2021).
≈ marks a conversion by molar mass, not a printed value.

Experiments:
Plasmodium falciparum [1] = assay: Antiplasmodial activity against drug resistant Plasmodium falciparum Dd2 infected in human RBC assessed as parasite growth inhibition incubated for 72 hrs by SYBR Green dye based fluorescence assay; assay type: functional, organism-based; conditions: Plasmodium falciparum, Dd2, Erythrocyte, 72 h
How it was run: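 Blood-stage cultures at 2% hematocrit, human O+ RBCs, RPMI 1640 + 25 mM HEPES, 0.5% Albumax-I, 23 mM bicarbonate, 92 μM hypoxanthine. Start at 0.5% parasitemia; 72 h at 37°C, 5% CO₂; freeze-thaw, then SYBR Green in saponin/Triton lysis buffer, 4 h RT dark; fluorescence ex 485/em 535 nm. 10-point curves, technical duplicates or triplicates, final 0.5% DMSO; four-parameter fit gives EC₅₀; mean ± std dev of biological replicates.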

[2] = Kinetic solubility of compound in PBS at pH 6.5 by HPLC analysis; assay type: physicochemical; conditions: read-out: Kinetic_solubility
Plasmodium berghei = assay: Antiplasmodial activity against liver stage Plasmodium berghei ANKA expressing GFP-Luc-SMCO infected in human HepG2-A16-CD81EGFP cells assessed as reduction in liver-stage development of luciferase-expressing parasite by luciferase reporter gene based bioluminescence assay; assay type: functional, organism-based
How it was run: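 Pb-Luc (P. berghei ANKA-GFP-Luc-SMCON) sporozoites infect HepG2-A16-CD81EGFP cells in phenol red-free DMEM with 5% FBS, glutamine, penicillin/streptomycin; compounds scored for blocking liver-stage development by luciferase signal.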

Plasmodium falciparum [3] = assay: Antiplasmodial activity against Plasmodium falciparum mature stage V gametocyte assessed as inhibition of male gametocyte formation by luciferase reporter assay; assay type: functional, organism-based
Plasmodium falciparum [4] = assay: Antiplasmodial activity against Plasmodium falciparum NF54 infected in human RBC assessed as parasite growth inhibition incubated for 72 hrs by SYBR Green dye based fluorescence assay; assay type: functional, organism-based; conditions: NF54, Erythrocyte
Plasmodium falciparum [5] = assay: Antiplasmodial activity against chloroquine, atovaquone and pyrimethamine resistant Plasmodium falciparum TM90C2B infected in human RBC assessed as parasite growth inhibition incubated for 72 hrs by SYBR Green dye based fluorescence assay; assay type: functional, organism-based; conditions: Erythrocyte
Plasmodium falciparum [6] = assay: Antiplasmodial activity against piperaquine and pyrimethamine resistant Plasmodium falciparum RF12 infected in human RBC assessed as parasite growth inhibition incubated for 72 hrs by SYBR Green dye based fluorescence assay; assay type: functional, organism-based; conditions: RF12, Erythrocyte
Plasmodium falciparum [7] = assay: Antiplasmodial activity against chloroquine and pyrimethamine resistant Plasmodium falciparum Dd2 infected in human RBC assessed as parasite growth inhibition incubated for 72 hrs by SYBR Green dye based fluorescence assay; assay type: functional, organism-based; conditions: Dd2, Erythrocyte
How it was run: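 O+ human RBCs at 2% hematocrit and 0.5% starting parasitemia, in RPMI 1640 with 25 mM HEPES, 0.5% Albumax-I, bicarbonate and hypoxanthine. Serial dilutions in triplicate, 0.5% DMSO final, 72 h at 37°C, 5% CO2. Frozen at −80°C, lysed with SYBR Green in saponin/Triton buffer for 4 h in the dark. Ex 485/em 535 nm. EC50 from four-parameter fit; biphasic fit where curves were biphasic.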

Plasmodium falciparum [8] = assay: Antiplasmodial activity against chloroquine resistant Plasmodium falciparum Dd2-GC03 mutant replaced with 3D7 pfcrt sequence at endogenous pfcrt Dd2 locus infected in human RBC assessed as parasite growth inhibition incubated for 72 hrs by SYBR Green dye based fluorescence assay; assay type: functional, organism-based; conditions: Erythrocyte
How it was run: (§1)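 Gene-edited Dd2 lines with the endogenous pfcrt locus replaced by zinc-finger nuclease editing. Concentration-response curves run with technical duplicates at each concentration; values are the average of two biological replicates, with std dev given where more replicates were collected.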

Plasmodium falciparum [9] = assay: (§2) Antiplasmodial activity against chloroquine resistant Plasmodium falciparum Dd2-Dd2 mutant replaced with recombinant Dd2 sequence at endogenous pfcrt Dd2 locus infected in human RBC assessed as parasite growth inhibition incubated for 72 hrs by SYBR Green dye based fluorescence assay; assay type: functional, organism-based; conditions: Erythrocyte; how it was run: as §1
Plasmodium falciparum [10] = assay: as §2, with “chloroquine and piperaquine” for “chloroquine”, “Dd2-M343L” for “Dd2-Dd2”, “with endogenous pfcrt locus with the” for “with”, “sequence and the PPQ resistance-conferring M343L” for “sequence”; assay type: functional, organism-based; conditions: Erythrocyte; how it was run: as §1
Plasmodium falciparum [11] = assay: Antiplasmodial activity against lab-derived […] resistant Plasmodium falciparum Dd2-PfeEF2 mutant infected in human RBC assessed as parasite growth inhibition incubated for 72 hrs by SYBR Green dye based fluorescence assay; assay type: functional, organism-based; conditions: Erythrocyte
Plasmodium falciparum [12] = assay: Antiplasmodial activity against lab-derived MMV390048 resistant Plasmodium falciparum Dd2-Pfpi4K mutant infected in human RBC assessed as parasite growth inhibition incubated for 72 hrs by SYBR Green dye based fluorescence assay; assay type: functional, organism-based; conditions: Erythrocyte
Plasmodium falciparum [13] = assay: Antiplasmodial activity against lab-derived DSM265 resistant Plasmodium falciparum Dd2-PfDHODH mutant infected in human RBC assessed as parasite growth inhibition incubated for 72 hrs by SYBR Green dye based fluorescence assay; assay type: functional, organism-based; conditions: Erythrocyte
Plasmodium falciparum [14] = assay: Antiplasmodial activity against lab-derived KAF156 resistant Plasmodium falciparum Dd2-Pfcarl mutant infected in human RBC assessed as parasite growth inhibition incubated for 72 hrs by SYBR Green dye based fluorescence assay; assay type: functional, organism-based; conditions: Erythrocyte
Plasmodium falciparum [15] = assay: Antiplasmodial activity against lab-derived ELQ300 resistant Plasmodium falciparum Dd2-PfCytB mutant infected in human RBC assessed as parasite growth inhibition incubated for 72 hrs by SYBR Green dye based fluorescence assay; assay type: functional, organism-based; conditions: Erythrocyte
Plasmodium falciparum [16] = assay: (§3) Antiplasmodial activity against Rac-N-(Pyridin-3-yl(1-(o-tolyl)-1H-tetrazol-5-yl)methyl)-N-(3-(trifluoromethyl)benzyl)Cyclopropanamine resistant Plasmodium falciparum 3D7 clone A10 ring-stage parasite assessed as parasite growth inhibition incubated for 72 hrs by SYBR Green and MitoTracker Deep Red FM dye based flow cytometry; assay type: functional, organism-based
How it was run: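 Resistant clonal lines were tested as ring stages at 0.2% parasitemia and 1% hematocrit in RPMI-1640 with 0.5% Albumax. A 10-point 2-fold dilution series was run in duplicate with DMSO controls, final DMSO <0.5%, for 72 h. Survival was read by flow cytometry with SYBR Green as nuclear stain and MitoTracker Deep Red as vital dye. EC50 and EC90 were derived.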

Plasmodium falciparum [17] = assay: as §3, with “F1-B6” for “A10”; assay type: functional, organism-based
How it was run: (§4)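 Clonal 3D7-A10 lines recovered after single-step selection; ring stages at 0.2% parasitemia, 1% hematocrit in RPMI-1640 with 0.5% Albumax. 72 h exposure to a 10-point 2-fold dilution series in duplicate with DMSO controls, final DMSO <0.5%. Survival read by flow cytometry, SYBR Green as nuclear stain and MitoTracker Deep Red FM as vital dye. EC₅₀ and EC₉₀ reported with fold shift relative to parental 3D7-A10.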

Plasmodium falciparum [18] = assay: as §3, with “F1-C1” for “A10”; assay type: functional, organism-based; how it was run: as §4
Plasmodium falciparum [19] = assay: as §3, with “F1-E4” for “A10”; assay type: functional, organism-based; how it was run: as §4

Question: Which EC50 (Plasmodium falciparum [1]) does the source give for `Cc1ccccc1-n1nnnc1C(c1cccnc1)N(Cc1cccc(C(F)(F)F)c1)C1CC1` (racemic) here?
Answer: 540 nM

Question: And the solubility kinetic [2]?
Answer: 1.5 µg/mL (≈ 3.23 µM)

Question: What about the EC50 (Plasmodium berghei) of the same molecule?
Answer: 7300 nM

Question: And the EC50 (Plasmodium falciparum [3])?
Answer: > 25000 nM

Question: And the EC50 (Plasmodium falciparum [4])?
Answer: 480 nM

Question: What about the EC50 (Plasmodium falciparum [5]) of the same molecule?
Answer: 460 nM

Question: What about the EC50 (Plasmodium falciparum [6]) of the same molecule?
Answer: 610 nM

Question: And the EC50 (Plasmodium falciparum [7])?
Answer: 540 nM

Question: And the EC50 (Plasmodium falciparum [8])?
Answer: 890 nM

Question: What about the EC50 (Plasmodium falciparum [9]) of the same molecule?
Answer: 450 nM

Question: What about the EC50 (Plasmodium falciparum [10]) of the same molecule?
Answer: 38000 nM

Question: What about the EC50 (Plasmodium falciparum [11]) of the same molecule?
Answer: 920 nM

Question: What about the EC50 (Plasmodium falciparum [12]) of the same molecule?
Answer: 750 nM

Question: What about the EC50 (Plasmodium falciparum [13]) of the same molecule?
Answer: 800 nM

Question: And the EC50 (Plasmodium falciparum [14])?
Answer: 650 nM

Question: And the EC50 (Plasmodium falciparum [15])?
Answer: 850 nM

Question: And the EC50 (Plasmodium falciparum [16]; 3D7 clone A10, 72 h)?
Answer: 300 nM

Question: And the EC90 (Plasmodium falciparum [16]; 3D7 clone A10, time 72 hrs)?
Answer: 590 nM

Question: And the EC50 (Plasmodium falciparum [17]; 3D7 clone F1-B6, 72 h)?
Answer: 550 nM

Question: What about the EC90 (Plasmodium falciparum [17]; 3D7 clone F1-B6, time 72 hrs) of the same molecule?
Answer: 1100 nM

Question: What about the EC50 (Plasmodium falciparum [18]; 3D7 clone F1-C1, 72 h) of the same molecule?
Answer: 540 nM

Question: What about the EC90 (Plasmodium falciparum [18]; 3D7 clone F1-C1, time 72 hrs) of the same molecule?
Answer: 1000 nM

Question: What about the EC50 (Plasmodium falciparum [19]; 3D7 clone F1-E4, 72 h) of the same molecule?
Answer: 740 nM

Question: And the EC90 (Plasmodium falciparum [19]; 3D7 clone F1-E4, time 72 hrs)?
Answer: 1500 nM
